Measurements collected from several papers.
Each line is one published result; the experiments were not run side by side.
Read-out: cell growth or viability

SMILES | cell line | assay | setting | IC50
COC[C@H](NC(=O)c1ccn(S(C)(=O)=O)c1)C(=O)Nc1nc(-c2cccc(N3C[C@@H](C)O[C@@H](C)C3)n2)cs1 | LNCaP | ATP luminescence | 7 days | 0.008 µM
Cc1c(-c2ccc(N3CCc4cccc(C(=O)Nc5nc6ccccc6s5)c4C3)nc2C(=O)NCCCCNc2cccc3c2C(=O)N(C2CCC(=O)NC2=O)C3=O)cnn1CC12CC3CC(CC(C3)C1)C2 (stereo not drawn) | MOLT-4 | MTS | 48 h | 0.126 µM
CC(=NNC(=O)c1cc(-c2ccccc2)n(-c2ccc(S(N)(=O)=O)cc2)n1)c1ccc(C)cc1 | PaCa-2 | fluorescence | 48 h | 11.5 µM
COc1ccc(C=C(C#N)C(=O)c2c[nH]c3ccccc23)cc1OC | MIA PaCa-2 | MTT | 48 h | 37 µM
Cc1ncsc1-c1ccc(CNC(=O)[C@@H]2C[C@@H](O)CN2C(=O)[C@@H](NC(=O)C2(F)CC2)C(C)(C)C)c(OCCOc2ccc(CN3CCN(c4cc(-c5ccccc5O)nnc4N)CC3)cc2)c1 | LNCaP | ATP luminescence | 7 days | 0.0161 µM
NS(=O)(=O)c1ccc(-n2nc(C(=O)NN=Cc3ccc(O)cc3)cc2-c2ccccc2)cc1 | PaCa-2 | fluorescence | 48 h | 8.53 µM
COc1cc([C@@H]2c3cc4c(cc3[C@@H](O[C@@H]3O[C@@H]5CO[C@@H](C)O[C@H]5[C@H](O)[C@H]3O)[C@H]3COC(=O)[C@H]23)OCO4)cc(OC)c1O | DU-145 | MTT | – | 0.5 µM
O=C(NO)c1ccc(Cn2cnc3c(Nc4ccc(F)c(Cl)c4)ncnc32)cc1 | Jurkat | MTT | 72 h | 1.2 µM
CCNC(=O)c1nc(N2CCc3cccc(C(=O)Nc4nc5ccccc5s4)c3C2)ccc1-c1cnn(CC23CC4CC(CC(C4)C2)C3)c1C | MOLT-4 | MTS | 48 h | 0.481 µM
O=C(NO)c1ccc(Cn2cnc3c(Nc4cccc([N+](=O)[O-])c4)ncnc32)cc1 | Jurkat | MTT | 72 h | 0.89 µM
COc1ccc2c(C(=O)C(C#N)=Cc3cn(Cc4ccc(Cl)cc4)c4ccccc34)c[nH]c2c1 | MIA PaCa-2 | MTT | 48 h | 7.9 µM
FC(F)(F)c1cc(OCc2cc(-c3ccc(Cl)cc3Cl)no2)c2ccccc2n1 | LN-229 | MTS | 72 h | > 100 µM
NS(=O)(=O)c1ccc(-n2nc(C(=O)NN=Cc3cccnc3)cc2-c2ccccc2)cc1 | PaCa-2 | fluorescence | 48 h | 27.8 µM
COc1cc2[nH]cc(C(=O)C(C#N)=Cc3cn(C)c4ccccc34)c2cc1OC | MIA PaCa-2 | MTT | 48 h | 15.6 µM
COc1cc([C@@H]2c3cc4c(cc3[C@@H](O[C@@H]3O[C@@H]5CO[C@@H](C)O[C@H]5[C@H](O)[C@H]3O)[C@H]3COC(=O)[C@H]23)OCO4)cc(OC)c1O | LN-229 | MTS | 72 h | 4.8 µM
CC(=NNC(=O)c1cc(-c2ccccc2)n(-c2ccc(S(N)(=O)=O)cc2)n1)c1ccc(Br)cc1 | PaCa-2 | fluorescence | 48 h | 31.5 µM
Cc1c(-c2ccc(N3CCc4cccc(C(=O)Nc5nc6ccccc6s5)c4C3)nc2C(=O)O)cnn1CC12CC3CC(C1)CC(C(=O)NCCCCNc1cccc4c1C(=O)N(C1CCC(=O)NC1=O)C4=O)(C3)C2 (stereo not drawn) | MOLT-4 | MTS | 48 h | 0.0302 µM
COc1cc2[nH]cc(C(=O)C(C#N)=Cc3cn(Cc4ccc(Cl)cc4)c4ccccc34)c2cc1OC | MIA PaCa-2 | MTT | 48 h | > 40 µM
O=c1cc(OCc2cc(-c3ccccc3)no2)c2ccccc2o1 | LN-229 | MTS | 72 h | > 100 µM
O=C(CSc1nc2ccccc2s1)N/N=C/c1ccc(OCC(=O)Nc2cccc(Cl)c2)cc1 | LN-229 | MTS | 72 h | 19.6 µM
COc1ccc(C=C(C#N)C(=O)c2c[nH]c3ccccc23)cc1 | MIA PaCa-2 | MTT | 48 h | 15.4 µM
O=C(CSc1nc2ccccc2s1)N/N=C/c1ccc(OCC(=O)Nc2ccc([N+](=O)[O-])cc2)cc1 | LN-229 | MTS | 72 h | 4.39 µM
NS(=O)(=O)c1ccc(-n2nc(-c3nnc(S)o3)cc2-c2ccccc2)cc1 | PaCa-2 | fluorescence | 48 h | 34.2 µM
Cc1ncsc1-c1ccc([C@H](C)NC(=O)[C@@H]2C[C@@H](O)CN2C(=O)[C@@H](NC(=O)CCCCCCCNC(=O)c2nc(N3CCc4cccc(C(=O)Nc5nc6ccccc6s5)c4C3)ccc2-c2cnn(CC34CC5CC(CC(C5)C3)C4)c2C)C(C)(C)C)cc1 | MOLT-4 | MTS | 48 h | 0.065 µM

SMILES | cell line | assay | setting | IC50
FC(F)(F)c1cc(OCc2cc(-c3ccccn3)no2)c2ccccc2n1 | LN-229 | MTS | 72 h | > 100 µM
COc1ccc2[nH]cc(C(=O)C(C#N)=Cc3cn(C)c4ccccc34)c2c1 | MIA PaCa-2 | MTT | 48 h | 4.5 µM
O=C(CSc1nc2ccccc2s1)N/N=C/c1ccc(OCC(=O)Nc2cccc(Br)c2)cc1 | LN-229 | MTS | 72 h | 65.5 µM
N#Cc1ccc(-c2cc(COc3cc(=O)oc4ccccc34)on2)cc1 | LN-229 | MTS | 72 h | > 100 µM
COc1cc(C2C3=C(COC3=O)N(CCO)c3cc4c(cc32)CCC4)cc(OC)c1OC (stereo not drawn) | BT-549 | ATP luminescence | 48 h | 0.037 µM
Nc1ccccc1NC(=O)c1ccc(Cn2cnc3c(Nc4ccc(Cl)cc4)ncnc32)cc1 | MOLT-4 | MTT | 72 h | 0.49 µM
COc1cc(C=NNC(=O)c2cc(-c3ccccc3)n(-c3ccc(S(N)(=O)=O)cc3)n2)cc(OC)c1OC | PaCa-2 | fluorescence | 48 h | 22 µM
Nc1ccccc1NC(=O)c1ccc(Cn2cnc3c(Nc4ccc(Br)cc4F)ncnc32)cc1 | MOLT-4 | MTT | 72 h | 0.45 µM
CN1CCC(NC2CCc3[nH]c4c(C(N)=O)ccc(-c5ccccc5Cl)c4c3C2)CC1 (stereo not drawn) | Jurkat | – | 96 h | 0.0193 µM
O=C(CSc1nc2ccccc2s1)N/N=C/c1ccc(OCC(=O)Nc2cccc([N+](=O)[O-])c2)cc1 | MOLT-4 | MTS | 72 h | 15.3 µM
COc1ccc(Nc2ncnc3c2ncn3Cc2ccc(C(=O)Nc3ccccc3N)cc2)cc1 | Jurkat | MTT | 72 h | 9.74 µM
c1ccc(-c2cc(CNc3cccc4cccnc34)on2)cc1 | LN-229 | MTS | 72 h | 33.7 µM
Cc1c(-c2ccc(N3CCc4cccc(C(=O)Nc5nc6ccccc6s5)c4C3)nc2C(=O)NCCCCCCCCNc2cccc3c2C(=O)N(C2CCC(=O)NC2=O)C3=O)cnn1CC12CC3CC(CC(C3)C1)C2 (stereo not drawn) | MOLT-4 | MTS | 48 h | > 2 µM
O=c1cc(OCc2cc(-c3ccccn3)no2)c2ccccc2o1 | LN-229 | MTS | 72 h | > 100 µM
CNc1cccc(Nc2nc(-c3ccncc3)nc3c2CNCC3)c1 | DU-145 | MTT | – | 45.2 µM
C=C1C[C@@]23CC[C@H]4[C@@](C)(CCC[C@@]4(C)C(=O)O)[C@@H]2CC[C@@H]1C3 | T47D | MTT | 75 h | 150 µM
Clc1ccc(-c2cc(CNc3cccc4cccnc34)on2)c(Cl)c1 | LN-229 | MTS | 72 h | 54.4 µM
Cc1ncsc1-c1ccc([C@H](CC(=O)NCCCCNC(=O)c2nc(N3CCc4cccc(C(=O)Nc5nc6ccccc6s5)c4C3)ccc2-c2cnn(CC34CC5CC(CC(C5)C3)C4)c2C)NC(=O)[C@@H]2C[C@@H](O)CN2C(=O)[C@@H](NC(=O)C2(C#N)CC2)C(C)(C)C)cc1 | MOLT-4 | MTS | 48 h | 0.0313 µM
Nc1cccc2c1C(=O)N(C1CCC(=O)NC1=O)C2=O (stereo not drawn) | SU-DHL-2 | CCK-8 | 7 days | 1.5 µM
N/C(=N\O)c1ccc(-c2cc(CNc3cccc4cccnc34)on2)cc1 | LN-229 | MTS | 72 h | 15.6 µM
Cc1ncsc1-c1ccc([C@H](C)NC(=O)[C@H]2C[C@H](O)CN2C(=O)[C@@H](NC(=O)CCCCCCCS(=O)(=O)NC(=O)c2nc(N3CCc4cccc(C(=O)Nc5nc6ccccc6s5)c4C3)ccc2-c2cnn(CC34CC5CC(CC(C5)C3)C4)c2C)C(C)(C)C)cc1 | human Platelet | MTS | 48 h | 0.931 µM
Cc1nc(Nc2ncc(C(=O)Nc3c(C)cccc3Cl)s2)cc(N2CC[C@H](O)C2)n1 | SU-DHL-2 | ATP luminescence | 72 h | > 10 µM
Cc1c(-c2ccc(N3CCc4cccc(C(=O)Nc5nc6ccccc6s5)c4C3)nc2C(=O)O)cnn1CC12CC3CC(C1)CC(C(=O)NCCCCCCCCCCNc1cccc4c1C(=O)N(C1CCC(=O)NC1=O)C4=O)(C3)C2 (stereo not drawn) | MOLT-4 | MTS | 48 h | 0.021 µM
COC(=O)c1cc(C(C)=NNc2nc(-c3cccc4cc[nH]c34)cs2)ccc1O | T47D | MTT | 96 h | 20.8 µM
